Bioassay records as filed in PubChem BioAssay.
An excerpt weighted towards active compounds, which were near 2.3% of everything screened.
TRPC4 agonist: TRPC4 (mouse) channel activation. Q9QUQ5. HEK293 TRPC4beta/mu-opioid, Fluo4 calcium fluorescence; stronger effect = higher value. B-score at 10 µM. actives 0.49% (n = 310,000);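 active = B-score above 5 SD of library B-scores, and initial fluorescence ratio not above library mean plus 5 SD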;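 note: positive B-score marks a calcium rise read as TRPC4 activation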
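Material: TRPC4beta and mu-opioid receptor HEK293 stable cells | Incubation: 45 min room-temperature Fluo4 loading, 110 s read | Detection: Kinetic Fluo4 calcium fluorescence | Measure: Integrated baseline-normalised fluorescence ratio, converted to per-well B score | Benchmarks: Low control buffer alone, high control maximal DAMGO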
TRPC4 potent: allosteric potentiators of mouse TRPC4 channel. HEK293 TRPC4beta/mu-opioid, DAMGO EC20, Fluo-4 Ca2+ flux; stronger effect = higher value. B-score at 10 µM. actives 0.42% (n = 310,000). AID 2227;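 active = B-score of calcium response area above 5 SD of library B-scores, with initial fluorescence ratio within 5 SD of library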
FID counter: displaces DNA intercalator in HCV helicase counter-screen; DNA fluorescent intercalator displacement, fluorescence; inhibition, % at 7.9 µM; actives 0.17% (n = 290,000); AID 1845; in the data active = inhibition above about 37%;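 note: higher means more ethidium bromide displaced from hairpin DNA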
TRPC6 act: activators of mouse TRPC6 channel. AID 2550. Q61143. actives 0.13% (n = 310,000). B-score at 10 µM. HEK293-TRPC6 membrane potential dye fluorescence; stronger effect = higher value;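 active = B-score of the integrated fluorescence ratio above library mean plus 3 SD, and starting fluorescence ratio within library mean plus 5 SD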;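 note: higher score means more depolarization so channel activation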
TRPC4 block: inhibitors of mouse TRPC4 channel; B-score at 10 µM; AID 2247; HEK293 TRPC4beta/mu-opioid, DAMGO-evoked Fluo4 calcium flux; stronger effect = lower value; actives 0.39% (n = 300,000);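 active = B-score over 3 SD under the library average, no early fluorescence shift, positive overall ratio signal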
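Assay system: HEK293 cells with stable TRPC4beta plus mu-opioid receptor expression. Dosing: single dose. Measured by: Fluo4 Ca2+ flux fluorescence. Also added: DAMGO in two steps, submaximal then maximal. Read-out: B score from integrated Fluo4 fluorescence ratio.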
TRPC6 inhibitor: mouse TRPC6 channel inhibition; Q61143; HEK293-TRPC6, membrane potential dye, ACh-evoked depolarization; stronger effect = lower value; B-score at 10 µM; actives 1.1% (n = 310,000); AID 2553;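 active = B-score under library mean minus 3 SD, initial fluorescence not abnormally high, positive integrated signal ratio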;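 note: B-score derived from integrated fluorescence ratio over the kinetic read; more negative B-score means stronger inhibition of depolarization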
TRPC4 spec 2: second check of whether TRPC6 inhibitors also affect mouse TRPC4; shares compounds with TRPC6 inhibitor; HEK293 TRPC4/MOR, membrane potential dye fluorescence; channel activated by saturating DAMGO dose; inhibition, % at 10 µM; actives 42% (n = 920);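 active = compounds whose fluorescence signal differed from control wells by over 3 SD, either direction, in both duplicate plates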
TRPC4 spec: mouse TRPC4 off-target activity of TRPC6 inhibitors; actives 61% (n = 920); shares compounds with TRPC6 inhibitor; activity change, negative = inhibition, % at 10 µM; HEK293 TRPC4/mu-opioid, membrane potential fluorescence;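 active = rise or fall in signal beyond 3 SD of buffer-only wells in both replicate plates, either sign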;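 note: integrated kinetic ratio of fluorescence range over baseline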
HEK293 MPD ctr 2-1: parental HEK293 nonspecific activity of TRPC6 inhibitors, second screen; parental HEK293 membrane potential dye fluorescence; maximal acetylcholine challenge after compound addition; actives 31% (n = 920); signal change vs control, % at 10 µM; shares compounds with TRPC6 inhibitor; AID 2779;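 active = membrane potential signal moving either way by over 3 SD of the maximum-effect control, in both duplicate plates, meaning non-specific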
HEK293 MPD ctr-1: checks TRPC6 inhibitor effects in parental HEK293 cells; shares compounds with TRPC6 inhibitor; parental HEK293 membrane potential dye fluorescence; membrane potential signal change, % at 10 µM; actives 60% (n = 920); AID 2780;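 active = membrane potential signal shifting up or down by more than 3 SD of buffer-only wells, on both duplicate plates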
HEK293 MPD ctr-2: counter-screen for TRPC6 modulators: effect in parental HEK293 cells; AID 488924; actives 51% (n = 2,400); membrane potential dye fluorescence; membrane potential signal change, % at 10 µM; shares compounds with TRPC6 inhibitor;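 active = membrane potential signal moves up or down beyond 5 SD from buffer-only wells, on both duplicate plates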
HEK293 MPD ctr 2-2: second counter-screen for TRPC6 modulators: effect in parental HEK293 cells | shares compounds with TRPC6 inhibitor | AID 488926 | actives 14% (n = 2,400) | membrane potential dye fluorescence; after compound, maximal acetylcholine stimulation | inhibition, % at 10 µM;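 active = membrane potential signal drops by more than 5 SD from the mean control signal, in both duplicate plates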
TRPC4/MOR mod: selectivity of TRPC6 modulators against mouse TRPC4. shares compounds with TRPC6 inhibitor. HEK293 TRPC4/mu-opioid, membrane potential fluorescence. percent change from control (negative = decrease, positive = increase), % at 10 µM. actives 69% (n = 2,400). AID 488927;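 active = membrane potential signal moved up or down beyond 5 SD of buffer control wells, in both duplicate plates, actives on both sides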
TRPC4/MOR inh 2: second check of whether TRPC6 modulators also affect mouse TRPC4 | inhibition, % at 10 µM | HEK293 TRPC4/mu-opioid, membrane potential dye fluorescence; stimulated with maximal-effect DAMGO | actives 55% (n = 2,400) | shares compounds with TRPC6 inhibitor | AID 488928;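 active = drop in membrane potential signal beyond 5 SD of the control wells in both duplicate plates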;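 note: TRPC4 counter screen for TRPC6 hits run under conditions tuned for TRPC6 not TRPC4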
TRPC6 inh conf: confirmation of mouse TRPC6 inhibitors; HEK293-TRPC6, membrane potential dye, ACh-evoked depolarization; inhibition, % at 10 µM; AID 488960; shares compounds with TRPC6 inhibitor; actives 43% (n = 3,300);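 active = fluorescence ratio falls more than 5 SD below the full-stimulation control mean, in both duplicate runs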;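 note: integrated fluorescence ratio of peak minus minimum over baseline after agonist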
TRPC6 act confirm: mouse TRPC6 activator confirmation. shares compounds with TRPC6 inhibitor. HEK293-TRPC6 membrane potential dye fluorescence, FDSS. activation, % at 10 µM. actives 11% (n = 2,800);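 active = ratio signal rise beyond 5 SD above unstimulated control wells' mean, seen in both duplicate runs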
A number is an active result; - = inactive; . = not tested or not shown.

SMILES	TRPC4 agonist	TRPC4 potent	FID counter	TRPC6 act	TRPC4 block	TRPC6 inhibitor	HEK293 MPD ctr-2	HEK293 MPD ctr 2-2	TRPC4/MOR mod	TRPC4/MOR inh 2	TRPC6 inh conf	TRPC6 act confirm	others
CN(C)c1ccc(-c2nc3cnccn3c2Nc2ccc3c(c2)OCCO3)cc1	-	-	-	-	-	-5.3	-	-	-11%	62%	-	-
O=C(CCNC(=O)c1ccc([N+](=O)[O-])cc1)Nc1ccccc1N1CCCCC1	-	-	.	-	-	-	.	.	.	.	.	.
COc1cc(O)c(C(CCN2CCCC(C)C2)c2ccc(N(C)C)cc2)c(OC)c1 (configuration not stated)	-	-	.	-	-	-7	.	.	.	.	-	-	TRPC4 spec 2=62%;TRPC4 spec=-;HEK293 MPD ctr 2-1=-;HEK293 MPD ctr-1=-
COCCn1c(C)cc(C(=O)COC(=O)C2CC(=O)N(CCc3ccc(OC)c(OC)c3)C2)c1C (configuration not stated)	-	-	.	-	-	-	.	.	.	.	.	.
CC(C)N(CCNC(=O)C1CCCN(c2ncnc3c2nc2n3CCCCC2)C1)Cc1ccccc1 (configuration not stated)	-	-	-	-	-	-	.	.	.	.	.	.
O=C(COc1ccc(S(=O)(=O)N2CCCC2)cc1)NCc1cccnc1	-	-	-	-	-	-	.	.	.	.	.	.
CCOC(=O)c1c(C)n(C)c2ccc(O)c(CN(C)C)c12	-	-	-	-	-	-8.7	-242%	-	-41%	59%	62%	-
CN(C)CCOC(c1ccccc1)c1ccccc1	-	-	-	-	-	-	.	.	.	.	.	.
CCCC(O)(CCN1CCOCC1)c1ccc(Br)cc1 (configuration not stated)	-	-	-	-	-6	-7.5	.	.	.	.	-	-	TRPC4 spec 2=76%;TRPC4 spec=4.2%;HEK293 MPD ctr 2-1=-;HEK293 MPD ctr-1=3.6%
COc1ccc(CNC(=O)c2cc3c(=O)n4ccccc4nc3n(Cc3cccnc3)c2=N)cc1	-	-	-	-	-	-	.	.	.	.	.	.
OCCCn1c(-c2ccccc2)csc1=Nc1ccccc1	-	-	-	-	-	-5.8	382%	141%	76%	-	126%	.
COc1ccc(C(=O)Nc2c(-c3ccccc3)nc3ccccn23)c(OC)c1	-	-	-	20	-	-	-	-	12%	28%	-	-
Cc1ccc(N2C(=O)CC(Sc3nc(C)cc(C)n3)C2=O)cc1 (configuration not stated)	-	-	-	-	-	-	.	.	.	.	.	.
CN1CCc2c(sc3c2C(=O)NC(/C=C\c2ccccc2)N3)C1 (configuration not stated)	-	-	-	-	-	-5.7	-	-	-14%	63%	58%	-
CCOC(=O)c1[nH]ncc1CN1CCC(Cc2ccccc2)(C(=O)OCC)CC1	-	-	-	-	-	-	.	.	.	.	.	.
COc1cccc(-c2nc(C(=O)NCCCN3CCOCC3)cc3c2[nH]c2ccccc23)c1	-	-	-	-	-	-7.28	.	.	.	.	-	-	TRPC4 spec 2=-;TRPC4 spec=-10.1%;HEK293 MPD ctr 2-1=-;HEK293 MPD ctr-1=-158.5%
NC(N)=Nc1nc(-c2ccccc2)c2ccccc2n1	-	-	-	-	-	-5.4	-174%	-	-30%	33%	-	-
CCCCOc1ccccc1C(=O)N(Cc1ccc(C)o1)C1CCS(=O)(=O)C1 (configuration not stated)	-	-	-	-	-	-	.	.	.	.	.	.
Cc1nnc(NC(=O)CSc2nnc(CC(=O)Nc3ccccc3F)n2C)s1	-	-	-	-	-	-	.	.	.	.	.	.
CNC(=O)c1ccc(Nc2nnc(-c3ccc(O)cc3)c3ccccc23)cc1	-	-	-	-	-	-	.	.	.	.	.	.
Cc1c(CCOC(=O)c2ccccc2)sc[n+]1Cc1ccccc1	-	-	-	-	-	-9.46	.	.	.	.	61.3%	-	TRPC4 spec 2=-;TRPC4 spec=-;HEK293 MPD ctr 2-1=42.5%;HEK293 MPD ctr-1=-
CCOc1cccc2sc(N(CCN(C)C)C(=O)/C=C/c3cccs3)nc12	-	-	-	-	-	-	.	.	.	.	.	.
Cn1c(-c2ccc3c(c2)OCO3)cnc1NCc1ccc(Cl)cc1	-	-	-	-	-	-6.24	-	-	-	75.5%	47.5%	-
Cc1ccc(NC(=S)N2CCN(c3ccccc3F)CC2)c(C)c1	-	-	-	-	-	-	.	.	.	.	.	.
CC1CC(C)CN(C(=O)c2cccc3c2-c2ccccc2C3=O)C1 (configuration not stated)	-	-	-	-	-	-	.	.	.	.	.	.
SMILES	TRPC4 agonist	TRPC4 potent	FID counter	TRPC6 act	TRPC4 block	TRPC6 inhibitor	HEK293 MPD ctr-2	HEK293 MPD ctr 2-2	TRPC4/MOR mod	TRPC4/MOR inh 2	TRPC6 inh conf	TRPC6 act confirm	others
CN(C)CCOC(c1ccccc1)c1ccccc1 (tested in a mixture with another compound)	-	-	-	-	-	-5.2	154%	-	26%	34%	51%	.
COc1ccccc1C(=O)NCC1CCN(c2ccc(S(=O)(=O)N3CCOCC3)cc2)CC1	-	-	-	-	-	-6.87	.	.	.	.	55.4%	-	TRPC4 spec 2=-;TRPC4 spec=8.9%;HEK293 MPD ctr 2-1=10.0%;HEK293 MPD ctr-1=5.1%
COc1ccc2c(c1)c(/C=N/Nc1nc3ccccc3[nH]1)c(C)n2C	-	-	-	-	-	-8.2	-122%	-	-36%	75%	38%	-
CC1(C)CC(=O)C2=C(C1)NC1=C(C(=O)c3ccccc31)C2c1ccccc1 (configuration not stated)	-	-	-	-	-	-	.	.	.	.	.	.
CCCc1cc(NCCCN(C)C)n2c(nc3ccccc32)c1C#N	-	-	-	-	-	-6.8	.	.	.	.	63%	-	TRPC4 spec 2=62%;TRPC4 spec=-36%;HEK293 MPD ctr 2-1=42%;HEK293 MPD ctr-1=-454%
CS(=O)(=O)Nc1ccc(C2=NN(C(=O)c3ccco3)C(c3ccco3)C2)cc1 (configuration not stated)	-	-	-	-	-	-	.	.	.	.	.	.
